# Published values from different studies.
# Lines come from different studies, so protocols differ.
# Sample: plasma
Compound,host,route,dose,setting,endpoint,result
Cc1cc2sc(N)nc2c2cccnc12,female BALB/c mouse,intraperitoneal,30 mg/kg,single dose,AUC(0-inf),45600 ng·h/mL
Nc1ncn([C@H]2C[C@H](O)[C@@H](CO)O2)c(=O)n1,female C57BL/6 mouse,oral,0.4 mg/kg,,AUC(0-inf),71 ng·h/mL
CN1CCN(C(=O)[C@H](CCCN[C@@H]2C[C@H]2c2ccc(F)cc2)NC(=O)c2ccc(-n3ccnn3)cc2)CC1,CD-1 mouse,intravenous,3 mg/kg,,AUC(0-t),2.52 µM·h
CCOC(=O)CN(C(=O)c1ccn2ncc(-c3ccc(C(=O)NC)cc3)c2c1)c1ccc(Cl)cc1,female C57BL/6 mouse,oral,10 mg/kg,,AUC,1.18 µM·h
CCN1CCN(Cc2ccc(NC(=O)c3ccc(C)c(NC(=O)c4cncc(-c5cccs5)c4)c3)cc2C(F)(F)F)CC1,mouse,intraperitoneal,20 mg/kg,single dose,AUC(0-t),1990 ng·h/mL
CC(=O)O[C@@]12CO[C@@H]1C[C@H](O)[C@@]1(C)C(=O)[C@H](O)C3=C(C)[C@@H](OC(=O)[C@H](O)[C@@H](NC(=O)OC(C)(C)C)c4ccccc4)C[C@@](O)([C@@H](OC(=O)c4ccccc4)[C@H]21)C3(C)C,male Kunming mouse,oral,20 mg/kg,,AUC(0-t),14.7 ng·h/mL
CN(C(=O)c1ccn2ncc(-c3ccc(C(N)=O)cc3)c2c1)c1ccc(C#N)cn1,female C57BL/6 mouse,intravenous,1 mg/kg,,AUC,2.68 µM·h
CCOc1ccc(N(C)S(=O)(=O)c2cc(Cl)sc2C(=O)Nc2cc(Cl)cc(C(=O)O)c2)cc1OC,male C57BL/6 mouse,intraperitoneal,10 mg/kg,,AUC(0-t),5810 ng·h/mL
C=CS(=O)(=O)c1ccc(Nc2nc(OCC3CCCCC3)c3nc[nH]c3n2)cc1,male BALB/c mouse,intravenous,20 mg/kg,single dose,AUC(0-t),124 ng·h/mL
Cc1c(C(=O)O)ccc2c3n(nc12)[C@@H]1[C@H](C3)N(CC2CC2)[C@@]2(C(=O)Nc3cc(Cl)ccc32)[C@H]1c1cccc(Cl)c1F,female mouse,oral,5 mg/kg,,AUC(0-inf),125 µM·h
COc1cc2c(NC3CCN(CCCC(=O)NCCCCCCCCCCCC(=O)N[C@H](C(=O)N4C[C@H](O)C[C@H]4C(=O)NCc4ccc(-c5scnc5C)cc4)C(C)(C)C)CC3)nc(N3CCC(F)(F)CC3)nc2cc1OCCCN1CCCC1,male C57BL/6 mouse,intraperitoneal,50 mg/kg,single dose,AUC(0-t),61 µM·h
